Series [1] can be described thus: MRT in mouse plasma implanted with mouse 4T1 cells at 5.7 mg/kg,iv measured upto 72 hrs. It is filed as ADME, organism-based.
The nature of series [2]: Half life in mouse tumor implanted with mouse 4T1 cells at 5.7 mg/kg,iv measured upto 72 hrs. It is filed as ADME, organism-based, Neoplasm.
Series [3] can be described thus: Toxicity in BALB/c mouse xenografted with human HCT-116 cells assessed as side effects at 5.7 mg/kg,iv administrated once per week for 3 weeks. It is filed as organism-based. As to conditions: in vivo, 504 h. The method, boiled down:
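Nude BALB/c nu/nu mice received subcutaneous human tumour cells into the right flank. Dosing started at mean tumour volume of 100–120 mm3, iv once weekly for 3 weeks; the taxane arm was an equimolar control. Body weight and overt side effects were monitored. Mean ± SEM, n = 8.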
(In general: A xenograft is tissue or cells of one species grown in another, often human tumour cells in immunodeficient mice.)

The test system of series [4] is 4T1. Kind of series: Antitumor activity against mouse 4T1 cells implanted in BALB/c mouse assessed as decrease in serum MMP9 level at 5.7 mg/kg,iv administrated once per week for 4 weeks in presence of MDA-205 by ELISA. It is filed as functional, organism-based. A general note: An ELISA detects its analyte on a solid surface through an enzyme-linked reagent.
The subject of series [5] is 4T1. Kind of series: Antitumor activity against mouse 4T1 cells implanted in BALB/c mouse assessed as decrease in tumor MMP9 expression level at 5.7 mg/kg,iv administrated once per week for 4 weeks by western blot assay. It is filed as functional, organism-based. Summed up: (§1)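 4T1 cells injected into mammary fat pads of BALB/c mice. Saline vehicle or test article given iv once weekly for 4 weeks. Spleen, lung and tumor lysates immunoblotted for MMP2/MMP9 with β-actin as loading control. Bands averaged over five mice per group, representative of two independent experiments.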

Series [6] concerns 4T1. The series is described as follows: Antitumor activity against mouse 4T1 cells implanted in BALB/c mouse assessed as decrease in tumor MMP2 expression level at 5.7 mg/kg,iv administrated once per week for 4 weeks in presence of MDA-205 by western blot assay. It is filed as functional, organism-based. The method, boiled down: as §1
(In general: A western blot detects proteins with antibodies after separation by electrophoresis.)

Series [7] is described as follows: AUC (0-t) in mouse tumor implanted with mouse 4T1 cells at 10 mg/kg,iv measured upto 72 hrs. It is filed as ADME, organism-based, Neoplasm. Details: time < 72 hrs, dose 10 mg/kg, route iv. Summed up: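 4T1 tumor-bearing mice (4T1 cells implanted in the mammary fat pad) received a single iv dose of 10 mg/kg. Plasma and tumor tissue were sampled up to 72 h, with n = 6. Levels of parent and of released docetaxel were measured. AUC came from noncompartmental analysis, reported as mean ± SD.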

The nature of series [8]: Prodrug conversion in mouse plasma implanted with mouse 4T1 cells assessed as half life of docetaxel at 4 mg/kg,iv measured upto 72 hrs. It is filed as ADME, organism-based. As to conditions: in vivo.
Series [9] in a line: Volume of distribution at steady state in rat at 4 mg/kg,iv measured upto 24 hrs. The settings on record: in vivo, read-out: Vdss. It is filed as ADME, organism-based.
Series [10] can be described thus: Volume of distribution at steady state in male rat at 4 mg/kg,iv measured upto 24 hrs. It is filed as ADME, organism-based. The settings on record: in vivo, read-out: Vdss.
Series [11] can be described thus: Clearance in male Beagle dog at 2 mg/kg,iv measured upto 24 hrs. It is filed as ADME, organism-based, Canis lupus familiaris. The settings on record: in vivo. The method, boiled down:
(§2)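 Beagle dogs were given a single iv infusion at 1, 2 or 4 mg/kg. Plasma parent drug and released docetaxel were followed over time. Cmax, Tmax, AUC, MRT, t1/2, CL and Vss were reported by sex and for all dogs combined.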

The nature of series [12]: AUC (0-infinity) in female rat at 2 mg/kg,iv measured upto 24 hrs. The settings on record: in vivo. It is filed as ADME, organism-based. Details: time < 24 hrs, dose 2 mg/kg, route iv. The method, boiled down: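 Single iv dose: rats 2, 4 or 8 mg/kg by intravenous injection; Beagle dogs 1, 2 or 4 mg/kg by intravenous infusion. Plasma concentration–time data were analysed by sex and pooled. Reported parameters: Cmax, Tmax, AUC0−t, AUC0−∞, MRT0−∞, t1/2, CL, Vss, given as mean ± SD.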

Series [13] in a line: Tmax in female rat at 4 mg/kg,iv measured upto 24 hrs. It is filed as ADME, organism-based. As to conditions: in vivo.
Series [14] in a line: Tmax in female Beagle dog at 4 mg/kg,iv measured upto 24 hrs. It is filed as ADME, organism-based, Canis lupus familiaris. As to conditions: in vivo.
Series [15] can be described thus: Cmax in rat at 8 mg/kg,iv measured upto 24 hrs. It is filed as ADME, organism-based. Details: time < 24 hrs, dose 8 mg/kg, route iv. The settings on record: in vivo. Summed up:
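Rats were given a single iv injection at 2, 4 or 8 mg/kg. Plasma parent drug and released docetaxel were followed over time. Cmax, Tmax, AUC, MRT, t1/2, CL and Vss were reported for males, females and all animals combined.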

Series [16] in a line: Cmax in male Beagle dog at 1 mg/kg,iv measured upto 24 hrs. The arrangement: dose 1 mg/kg, time < 24 hrs, route iv. The settings on record: in vivo. It is filed as ADME, organism-based, Canis lupus familiaris. Summed up:
as §2

Series [17] is described as follows: Cmax in male Beagle dog at 4 mg/kg,iv measured upto 24 hrs. Details: time < 24 hrs, dose 4 mg/kg, route iv. The settings on record: in vivo. It is filed as ADME, organism-based, Canis lupus familiaris. The method, boiled down: as §2
In series [18] the test system is 4T1. Kind of series: Synergistic antitumor activity against mouse 4T1 cells xenografted with BALB/c mouse assessed as decrease in tumor volume at 10 mg/kg,iv administrated in combination with doxorubicin once per week for 4 weeks. It is filed as functional, organism-based.
Series [19] is described as follows: Toxicity in BALB/c mouse xenografted with human A549/Taxol cells assessed as side effects at 10 mg/kg,iv administrated once per week for 3 weeks. It is filed as organism-based, A549/TR. As to conditions: in vivo, 504 h.
The nature of series [20]: Toxicity in BALB/c mouse xenografted with human MDA-MB-231 cells assessed as side effects at 10 mg/kg,iv administrated once per week for 3 weeks. It is filed as organism-based. As to conditions: in vivo, 504 h.
Series [21] in a line: Toxicity in Beagle dog assessed as decrease in body temperature at 1 to 4 mg/kg,iv measured after 1 to 4 hrs. It is filed as organism-based, Canis lupus familiaris. The settings on record: in vivo, dose lower 1 mg/kg, time lower 1 hrs, dose upper 4 mg/kg, time upper 4 hrs.
A further series addresses Cytochrome P450 2B6 (Homo sapiens, UniProt P20813). Kind of series: Inhibition of CYP2B6 in human liver microsomes using probe substrate at 0.1 to 100 uM in presence of NADPH. It is filed as ADME, Microsome. As to conditions: dose 0.1-100 µM.
Another series deals with Cytochrome P450 2C9 (Homo sapiens, UniProt P11712). The series is described as follows: Inhibition of CYP2C9 in human liver microsomes using probe substrate at 0.1 to 100 uM in presence of NADPH. It is filed as ADME, Microsome. The settings on record: dose 0.1-100 µM.
Series [22] in a line: Drug metabolism in human hepatocytes assessed as MDA-205 metabolite formation at 20 uM incubated for 180 mins. As to conditions: 3 h. It is filed as ADME, cell-based, Hepatocyte.
A short description of series [23]: Drug metabolism in mouse hepatocytes assessed as docetaxel metabolite formation at 20 uM incubated for 180 mins. It is filed as ADME, cell-based, Hepatocyte. The settings on record: 3 h.
The nature of series [24]: Drug metabolism in human hepatocytes assessed as docetaxel metabolite formation at 20 uM incubated for 180 mins. It is filed as ADME, cell-based, Hepatocyte. As to conditions: 3 h.
Series [25] in a line: Stability in human hepatocyte assessed as compound remaining at 3 uM incubated upto 120 mins. The settings on record: hepatocytes, 2 h. It is filed as ADME, cell-based.
A further series relates to MDA-MB-231. The series is described as follows: Antiproliferative activity against human MDA-MB-231 cells assessed inhibition of cell growth incubated for 72 hrs by SRB assay. The settings on record: MDA-MB-231, 72 h. It is filed as functional, cell-based.
The subject of another series is BT-474. The series is described as follows: Antiproliferative activity against human BT-474 cells assessed inhibition of cell growth incubated for 72 hrs by SRB assay. As to conditions: BT-474, 72 h. It is filed as functional, cell-based.
Another series has as its system A549. The series is described as follows: Antiproliferative activity against human A549 cells assessed inhibition of cell growth incubated for 72 hrs by SRB assay. It is filed as functional, cell-based. The settings on record: A549, 72 h.
Series [26] in a line: Toxicity in Beagle dog assessed as erythema at 3 to 18 mg/kg,iv measured upto 24 hrs. It is filed as organism-based, Canis lupus familiaris. As to conditions: in vivo, dose 3-18 mg/kg.
The subject of series [27] is 4T1. Kind of series: Antitumor activity against mouse 4T1 cells implanted in BALB/c mouse assessed as decrease in serum TIMP-1 level at 10 mg/kg,iv administrated once per week for 4 weeks by ELISA. It is filed as functional, organism-based. Summed up: (§3)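 4T1 fat-pad model in BALB/c mice, iv 5–20 mg/kg once weekly for 4 weeks, with vehicle and naive groups; serum MMP9, TIMP-1, IL-6 and S100A9 measured by mouse ELISA kits.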

Series [28] concerns 4T1. The series is described as follows: Antitumor activity against mouse 4T1 cells implanted in BALB/c mouse assessed as decrease in serum TIMP-1 level at 20 mg/kg,iv administrated once per week for 4 weeks by ELISA. It is filed as functional, organism-based. Summed up:
as §3

One may read the MRT as the average time that molecules of a dose stay in the body. Usually half-life stands for how long it takes for the measured level to halve. Read a high half-life as slow decline. Usually AUC(0-t) stands for the area under the concentration-time curve up to a stated or last time point. A higher AUC(0-t) goes with more exposure. Broadly, the clearance is the volume of plasma or blood freed of the substance per unit of time. Broadly, the AUC(0-inf) is total exposure, with the tail of the curve extrapolated. In general, Tmax refers to the time at which the peak concentration occurs. As a reminder, the Cmax is the peak of the concentration-time curve. One may read the IC50 as the midpoint of a concentration-inhibition curve.

Molecules are shown by their SMILES. The source made the active and inactive calls. The calls are words filed in the database; no cut-off is given here.

Cytochrome P450 2C9, sequence (P11712 whole entry): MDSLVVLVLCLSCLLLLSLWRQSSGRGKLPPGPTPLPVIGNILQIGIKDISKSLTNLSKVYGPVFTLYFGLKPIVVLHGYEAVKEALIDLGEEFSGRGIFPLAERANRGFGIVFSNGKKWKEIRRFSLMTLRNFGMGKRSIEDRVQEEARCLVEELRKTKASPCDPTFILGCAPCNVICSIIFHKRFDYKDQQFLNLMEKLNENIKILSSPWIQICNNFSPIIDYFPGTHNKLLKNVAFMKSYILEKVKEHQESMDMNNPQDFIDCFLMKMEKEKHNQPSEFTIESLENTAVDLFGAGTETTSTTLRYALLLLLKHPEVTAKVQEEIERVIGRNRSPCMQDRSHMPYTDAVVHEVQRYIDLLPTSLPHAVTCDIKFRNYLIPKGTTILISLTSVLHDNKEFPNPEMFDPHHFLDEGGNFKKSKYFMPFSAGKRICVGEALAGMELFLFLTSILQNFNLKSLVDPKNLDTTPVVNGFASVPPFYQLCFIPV
Cytochrome P450 2B6, sequence (P20813 whole entry): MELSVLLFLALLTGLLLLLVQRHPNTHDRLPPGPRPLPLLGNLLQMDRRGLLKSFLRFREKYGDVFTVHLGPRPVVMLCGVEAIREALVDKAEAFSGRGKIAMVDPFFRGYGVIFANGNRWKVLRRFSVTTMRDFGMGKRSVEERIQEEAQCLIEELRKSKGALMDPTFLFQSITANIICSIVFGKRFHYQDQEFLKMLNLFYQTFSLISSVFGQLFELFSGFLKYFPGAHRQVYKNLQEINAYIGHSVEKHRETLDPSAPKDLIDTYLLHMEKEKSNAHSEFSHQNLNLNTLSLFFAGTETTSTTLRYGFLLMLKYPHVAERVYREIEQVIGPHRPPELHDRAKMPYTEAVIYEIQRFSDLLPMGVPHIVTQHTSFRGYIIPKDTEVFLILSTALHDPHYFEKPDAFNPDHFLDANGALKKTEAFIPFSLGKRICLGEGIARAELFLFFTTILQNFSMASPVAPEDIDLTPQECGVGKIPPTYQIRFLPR

In series [1], `CC(=O)O[C@@]12CO[C@@H]1C[C@H](O)[C@@]1(C)C(=O)[C@H](O)C3=C(C)[C@@H](OC(=O)[C@H](O)[C@@H](NC(=O)OC(C)(C)C)c4ccccc4)C[C@@](O)([C@@H](OC(=O)c4ccccc4)[C@H]21)C3(C)C` [DOCETAXEL ANHYDROUS] gave a mean residence time MRT of 2.29 h. Moreover, the half-life in [2] was 49.1 h. Moreover, the Activity entry in series [3] is “Non-Toxic”. Moreover, the result in the series on 4T1 [4] was Active. Besides, the result with 4T1 [5] and with 4T1 [6] was inactive.

`CC(=O)O[C@@]12CO[C@@H]1C[C@H](O)[C@@]1(C)C(=O)[C@H](O)C3=C(C)[C@@H](OC(=O)[C@H](OC(=O)CCC(=O)NCCCC[C@H](NC(=O)CC[C@@H](NC(=O)[C@H](C)NC(=O)/C=C/c4ccc(F)cc4Cl)C(N)=O)C(=O)O)[C@@H](NC(=O)OC(C)(C)C)c4ccccc4)C[C@@](O)([C@@H](OC(=O)c4ccccc4)[C@H]21)C3(C)C`: the AUC(0-t) at 72 h in [7] came to 0.11 µM·h. Moreover, in series [8], the t1/2 is 2.97 h. In addition, the Vd in series [9] amounted to 0.076 L/kg; in [10], 0.073 L/kg. In series [11], the clearance stood at 7.13 mL/min/kg. The AUC(0-inf) in series [12] is 4330 ng·h/mL. Further, the values for the Tmax in series [13] and in [14] were 4.98 min and 0.5 h, respectively. The peak concentration (Cmax) amounted to 62200 ng/mL in [15], 3740 ng/mL in series [16] and 29600 ng/mL in series [17]. Further, the result with 4T1 [18], in the series with 4T1 [27] and with 4T1 [28] was Active. In addition, the Activity entry in series [19] is listed as “Non-Toxic”; in [20] it was “Non-Toxic”; in [21] it was “Non-Toxic”; in [26], “Toxic”. Moreover, the “inhibition (INH)” value on Cytochrome P450 2B6 and on Cytochrome P450 2C9 was “Not Active” throughout. Further, the Drug metabolism result in series [22], in [23] and in series [24] was “Metabolite_Detected” throughout. In series [25], the Stability result was “Stable”. Further, the IC50 in the series on MDA-MB-231, with BT-474 and in the series on A549 was 16.3 nM each time.
